From ChEMBL document CHEMBL1132919, “Structure-activity studies for a novel series of tricyclic substituted hexahydrobenz[e]isoindole alpha(1A) adrenoceptor antagonists as potential agents for the symptomatic treatment of benign prostatic hyperplasia (BPH)” (J Med Chem, 2000)

How the values were obtained:
[1] = species on record: Cricetulus griseus; assay: Ratio between Ki(alpha-1b)/Ki(alpha1A)
[2] = molecular target: T1, Alpha-1A adrenergic receptor (Rattus norvegicus, UniProt P43140); assay: In vitro binding affinity using [3H]prazosin as radioligand against alpha-1A adrenergic receptor
T1 sequence (P43140 whole entry): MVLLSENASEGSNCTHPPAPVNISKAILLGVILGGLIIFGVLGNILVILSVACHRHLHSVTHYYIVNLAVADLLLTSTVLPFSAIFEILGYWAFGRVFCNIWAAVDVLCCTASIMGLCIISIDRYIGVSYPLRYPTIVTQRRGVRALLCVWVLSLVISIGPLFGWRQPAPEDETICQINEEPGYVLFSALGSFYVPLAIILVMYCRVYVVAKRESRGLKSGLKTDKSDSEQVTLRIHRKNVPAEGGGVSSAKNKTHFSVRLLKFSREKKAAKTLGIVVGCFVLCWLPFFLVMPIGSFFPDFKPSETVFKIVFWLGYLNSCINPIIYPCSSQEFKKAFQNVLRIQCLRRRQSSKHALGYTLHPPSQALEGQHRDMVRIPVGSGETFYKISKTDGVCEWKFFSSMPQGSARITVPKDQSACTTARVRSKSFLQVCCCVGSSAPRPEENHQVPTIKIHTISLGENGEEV
Method in brief: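 Binding to pharmacologically defined α1A site in rat submaxillary gland membranes; [3H]-prazosin ~200 pM, nonspecific binding with 10^-5 M phentolamine (final); ~0.1 mg protein per tube in 50 mM Tris-HCl pH 7.4, 60 min at 25 °C.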

[3] = molecular target: T2, Alpha-1D adrenergic receptor (Rattus norvegicus, UniProt P23944); assay: In vitro binding affinity using [3H]prazosin as radioligand against alpha-1D adrenergic receptor expressed in LTK cell; assay type: cell-based
T2 sequence (P23944 whole entry): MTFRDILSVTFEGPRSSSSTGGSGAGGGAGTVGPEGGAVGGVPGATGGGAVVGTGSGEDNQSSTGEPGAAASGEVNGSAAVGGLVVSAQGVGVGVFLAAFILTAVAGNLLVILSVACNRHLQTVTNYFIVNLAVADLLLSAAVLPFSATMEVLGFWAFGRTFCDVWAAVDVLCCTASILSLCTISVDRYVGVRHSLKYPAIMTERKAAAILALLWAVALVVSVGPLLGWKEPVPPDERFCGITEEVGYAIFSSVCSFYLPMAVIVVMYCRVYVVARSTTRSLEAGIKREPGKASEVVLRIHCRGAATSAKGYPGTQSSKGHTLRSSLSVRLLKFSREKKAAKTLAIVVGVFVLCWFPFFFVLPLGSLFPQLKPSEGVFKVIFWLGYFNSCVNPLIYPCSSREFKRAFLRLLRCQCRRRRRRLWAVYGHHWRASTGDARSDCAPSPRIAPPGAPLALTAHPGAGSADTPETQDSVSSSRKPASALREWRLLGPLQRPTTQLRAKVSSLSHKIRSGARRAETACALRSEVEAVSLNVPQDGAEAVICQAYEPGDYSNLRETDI
Method in brief: (§1)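 Membranes from mouse LTK- fibroblasts stably expressing cloned hamster α1B or rat α1D, grown in roller bottles, frozen in liquid N2 and stored at -70 °C. Incubated with [3H]-prazosin ~200 pM, ~0.1 mg protein per tube, in 50 mM Tris-HCl pH 7.4 for 60 min at 25 °C; nonspecific binding defined by 10^-5 M phentolamine (final).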

[4] = molecular target: T3, Alpha-1B adrenergic receptor (Mesocricetus auratus, UniProt P18841); assay: In vitro binding affinity using [3H]prazosin as radioligand against alpha-1B adrenergic receptor expressed in LTK cell; assay type: cell-based; method in brief: as §1
T3 sequence (P18841 whole entry): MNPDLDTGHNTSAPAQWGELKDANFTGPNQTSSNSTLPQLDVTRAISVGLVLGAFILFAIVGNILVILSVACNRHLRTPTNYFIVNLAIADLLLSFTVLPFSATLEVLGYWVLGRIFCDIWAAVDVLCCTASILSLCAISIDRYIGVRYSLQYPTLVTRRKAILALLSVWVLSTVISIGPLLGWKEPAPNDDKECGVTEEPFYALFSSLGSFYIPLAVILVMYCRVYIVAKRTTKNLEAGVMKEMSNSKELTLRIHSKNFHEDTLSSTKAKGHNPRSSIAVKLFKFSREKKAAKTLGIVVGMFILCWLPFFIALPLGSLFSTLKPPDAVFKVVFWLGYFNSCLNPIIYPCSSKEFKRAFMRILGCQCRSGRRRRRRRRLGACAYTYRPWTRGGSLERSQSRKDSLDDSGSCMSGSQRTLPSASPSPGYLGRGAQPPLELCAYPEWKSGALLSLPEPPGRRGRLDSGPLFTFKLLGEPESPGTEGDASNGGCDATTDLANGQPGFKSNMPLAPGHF

Compound	Selectivity ratio [1]	Ki [2]	Ki [3]	Ki [4]
COc1cccc2c1CC[C@H]1CN(CCn3c(=O)[nH]c4c(sc5ncncc54)c3=O)C[C@@H]21	22.8	0.68 nM	2.08 nM	15.5 nM
COc1cccc2c1CCC1CN(CCn3c(=O)[nH]c4c(oc5ccccc54)c3=O)CC21 (cis isomer)	2.48	2.17 nM	0.68 nM	5.39 nM
COc1cccc2c1CC[C@H]1CN(CCn3c(=O)[nH]c4c(sc5cc(C(F)(F)F)ccc54)c3=O)C[C@@H]21	2.56	9.27 nM	6.84 nM	23.8 nM
COc1cccc2c1CC[C@H]1CN(CCn3c(=O)[nH]c4c(sc5cccc(OC)c54)c3=O)C[C@@H]21	4	0.77 nM	1.07 nM	3.1 nM
COc1cccc2c1CC[C@H]1CN(CCn3c(=O)[nH]c4c(sc5cc(C(N)=O)ccc54)c3=O)C[C@@H]21	2.9	0.29 nM	0.27 nM	0.86 nM
COc1cccc2c1CC[C@H]1CN(CCn3c(=O)[nH]c4c(sc5c(OC)ccnc54)c3=O)C[C@@H]21	8.45	0.79 nM	1.41 nM	6.69 nM
COc1cccc2c1CC[C@H]1CN(CCn3c(=O)[nH]c4c(sc5nccnc54)c3=O)C[C@@H]21	17.3	0.72 nM	2.06 nM	12.5 nM
COc1cccc2c1CCC1CN(CCCCn3c(=O)[nH]c4c(sc5ccccc54)c3=O)CC21 (cis isomer)	1.33	7.43 nM	4.77 nM	9.95 nM
COc1cccc2c1CC[C@H]1CN(CCn3c(=O)[nH]c4c(sc5cncnc54)c3=O)C[C@@H]21	9.8	1.62 nM	3.74 nM	15.9 nM
COc1ccc2sc3c(=O)n(CCN4C[C@@H]5CCc6c(OC)cccc6[C@@H]5C4)c(=O)[nH]c3c2n1	4.5	0.66 nM	1.1 nM	3 nM
COc1cccc2c1CC[C@H]1CN(CCn3c(=O)[nH]c4c(sc5nc(-c6ccccc6)cnc54)c3=O)C[C@@H]21	12	153 nM	160 nM	1850 nM
COc1cnc2sc3c(=O)n(CCN4C[C@@H]5CCc6c(OC)cccc6[C@@H]5C4)c(=O)[nH]c3c2n1	10.6	0.35 nM	1.1 nM	3.73 nM
COc1cccc2c1CC[C@H]1CN(CCn3c(=O)[nH]c4c(sc5ccc([N+](=O)[O-])cc54)c3=O)C[C@@H]21	6.64	1.28 nM	1.31 nM	8.49 nM
COc1cccc2c1CC[C@H]1CN(CCn3c(=O)[nH]c4c(sc5nc(C)c(C)nc54)c3=O)C[C@@H]21	35.6	0.39 nM	3.28 nM	13.9 nM
COc1cccc2c1CC[C@H]1CN(CCn3c(=O)[nH]c4c(sc5ccc(C(N)=O)cc54)c3=O)C[C@@H]21	12.2	0.52 nM	0.51 nM	6.34 nM
COC(=O)c1ccc2sc3c(=O)n(CCN4C[C@@H]5CCc6c(OC)cccc6[C@@H]5C4)c(=O)[nH]c3c2c1	3.01	4.75 nM	2.84 nM	14.3 nM
COc1cccc2c1CC[C@H]1CN(CCn3c(=O)[nH]c4c(sc5ncc(-c6ccccc6)nc54)c3=O)C[C@@H]21	30.7	3.91 nM	19.8 nM	120 nM
COc1cccc2c1CC[C@H]1CN(CCn3c(=O)[nH]c4c(sc5nc(C)cnc54)c3=O)C[C@@H]21	27.5	0.49 nM	2.31 nM	13.5 nM

Further lines, results first:

Selectivity ratio [1]	Ki [2]	Ki [3]	Ki [4]	Compound
1.55	–	–	–	COc1cccc2c1CC[C@H]1CN(CCn3c(=O)[nH]c4c(sc5ccccc54)c3=O)C[C@@H]21 (stereo in doubt; 23)
4.34	0.44 nM	0.31 nM	1.91 nM	COc1cccc2c1CC[C@H]1CN(CCn3c(=O)[nH]c4c(sc5ccc(Cl)cc54)c3=O)C[C@@H]21
14	0.33 nM	0.28 nM	4.63 nM	COc1cccc2c1CC[C@H]1CN(CCn3c(=O)[nH]c4c(sc5ccncc54)c3=O)C[C@@H]21
12.3	98.9 nM	25 nM	1220 nM	COc1cccc2c1CC[C@H]1CN(CCn3c(=O)[nH]c4c(sc5c(Cl)cccc54)c3=O)C[C@@H]21
8.7	1.64 nM	0.59 nM	14.3 nM	COc1cccc2c1CC[C@H]1CN(CCn3c(=O)[nH]c4c(sc5ccc(C#N)cc54)c3=O)C[C@@H]21
1.97	2.16 nM	1.04 nM	4.26 nM	COc1cccc2c1CC[C@H]1CN(CCn3c(=O)[nH]c4c(sc5ccc(C)cc54)c3=O)C[C@@H]21
4	–	–	–	COc1cccc2c1CCC1CN(CCn3c(=O)[nH]c4c(sc5ccccc54)c3=O)CC21 (stereo in doubt; 18) [listing 1 of 2 here]
6.28	0.53 nM	0.37 nM	3.33 nM	COc1cccc2c1CC[C@H]1CN(CCn3c(=O)[nH]c4c(sc5cnccc54)c3=O)C[C@@H]21
–	1.08 nM	0.63 nM	3.43 nM	COc1cccc2c1CCC1CN(CCn3c(=O)[nH]c4c(sc5ccccc54)c3=O)CC21 (stereo in doubt; 21) [listing 1 of 2 here]
5.57	–	–	–	COc1cccc2c1CC[C@H]1CN(CCn3c(=O)[nH]c4c(sc5ccccc54)c3=O)C[C@@H]21 (stereo in doubt; 22)
4.24	6.35 nM	2.08 nM	26.9 nM	COc1cccc2c1CC[C@H]1CN(CCn3c(=O)[nH]c4c(sc5c(C#N)cccc54)c3=O)C[C@@H]21
6.17	0.51 nM	1.32 nM	3.15 nM	COc1cccc2c1CC[C@H]1CN(CCn3c(=O)[nH]c4c(sc5cccc(Cl)c54)c3=O)C[C@@H]21
10.8	3.3 nM	6.6 nM	35.8 nM	COc1cccc2c1CC[C@H]1CN(CCn3c(=O)[nH]c4c(sc5cccc(C#N)c54)c3=O)C[C@@H]21
3.17	–	–	–	COc1cccc2c1CCC1CN(CCn3c(=O)[nH]c4c(sc5ccccc54)c3=O)CC21 (stereo in doubt; 21) [listing 2 of 2 here]
15.5	0.4 nM	0.74 nM	6.2 nM	COc1cccc2c1CC[C@H]1CN(CCn3c(=O)[nH]c4c(sc5cc(C#N)ccc54)c3=O)C[C@@H]21
19.7	3.13 nM	4.16 nM	61.6 nM	COc1cccc2c1CC[C@H]1CN(CCn3c(=O)[nH]c4c(sc5c(Cl)ccnc54)c3=O)C[C@@H]21
–	0.64 nM	0.37 nM	2.57 nM	COc1cccc2c1CCC1CN(CCn3c(=O)[nH]c4c(sc5ccccc54)c3=O)CC21 (stereo in doubt; 18) [listing 2 of 2 here]
